The source of these data is ChEMBL document CHEMBL1124795, “Synthesis and cytotoxicity of deoxyadenosine analogues: isomer distribution in the sodium salt glycosylation of 2,6-disubstituted purines” (J Med Chem, 1990).

The test system of series [1] is B-95-8 cell line. As to the kind of experiment: In vitro toxicity which caused 50% decrease in [14C]- leucine incorporation by the B-95-8 cells in culture at 40 uM; IN-Inactive. The format is functional, cell-based. In a few lines:
(§1)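 Cells seeded at 10⁴ per well and exposed to compounds for 3 days in RPMI 1640 with 10% fetal calf serum, glutamine and antibiotics, at 37 °C under 5% CO₂. [¹⁴C]-L-leucine (0.5 μCi/mL) was present for the final 24 h. Protein was precipitated with 0.2 N perchloric acid, collected on glass-fibre filters and scintillation-counted. ID50 (μM, 50% drop in incorporation) was read from triplicate dose-response curves.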

In series [2] the test system is HL-60. Description: In vitro toxicity which caused 50% decrease in [14C]- leucine incorporation by the HL-60 cells in culture at 40 uM; IN-Inactive. Particulars: Homo sapiens. The format is functional, cell-based. In outline: as §1
In series [3] the test system is K562. Description: In vitro toxicity which caused 50% decrease in [14C]- leucine incorporation by the K-562 cells in culture at 40 uM; IN-Inactive. The format is functional, cell-based. Particulars: Homo sapiens. In outline: as §1
Series [4] concerns MOLT-4. As to the kind of experiment: In vitro toxicity which caused 50% decrease in [14C]- leucine incorporation by the MOLT-4 cells in culture at 40 uM; IN-Inactive. Particulars: Homo sapiens. The format is functional, cell-based. In outline:
as §1

Series [5] deals with NALL-1. Description: In vitro toxicity which caused 50% decrease in [14C]- leucine incorporation by the NALL-1 cells in culture at 40 uM; IN-Inactive. The format is functional, cell-based. Conditions: Homo sapiens. In outline:
as §1

Series [6] relates to PHA-Ly. Description: In vitro toxicity which caused 50% decrease in [14C]- leucine incorporation by the PHA-LY cells in culture at 40 uM; IN-Inactive. Conditions: Homo sapiens. Format: functional, cell-based. In a few lines: as §1
The test system of series [7] is Raji. Description: In vitro toxicity which caused 50% decrease in [14C]- leucine incorporation by the Raji cells in culture at 40 uM; IN-Inactive. Format: functional, cell-based. Conditions: Homo sapiens. In outline: as §1
Series [8] deals with U-937. As to the kind of experiment: In vitro toxicity which caused 50% decrease in [14C]- leucine incorporation by the U-937 cells in culture at 40 uM; IN-Inactive. Conditions: Homo sapiens. The format is functional, cell-based. In a few lines: as §1
Series [9] deals with B-95-8 cell line. As to the kind of experiment: In vitro toxicity which caused 50% decrease in [14C]- leucine incorporation by the B-95-8 cells in culture. The format is functional, Callitrichidae. Particulars: Saguinus oedipus, read-out: ID50 (the source's name). In outline:
as §1

Series [10] concerns HL-60. Description: In vitro toxicity which caused 50% decrease in [14C]- leucine incorporation by the HL-60 cells in culture. Conditions: Homo sapiens, read-out: ID50 (the source's name). The format is functional. In a few lines: as §1
Series [11] deals with MOLT-4. Description: (§2) In vitro toxicity which caused 50% decrease in [14C]- leucine incorporation by the MOLT-4 cells in culture. The format is functional. Particulars: Homo sapiens, read-out: ID50 (the source's name). In a few lines: as §1
The test system of series [12] is NALL-1. Description: (§3) In vitro toxicity which caused 50% decrease in [14C]- leucine incorporation by the NALL-1 cells in culture. Format: functional. Conditions: Homo sapiens, read-out: ID50 (the source's name). In a few lines:
as §1

The test system of series [13] is PHA-Ly. Description: In vitro toxicity which caused 50% decrease in [14C]- leucine incorporation by the PHA-LY cells in culture. Format: functional. Particulars: Homo sapiens, read-out: ID50 (the source's name). In a few lines:
as §1

Series [14] relates to Raji. Description: (§4) In vitro toxicity which caused 50% decrease in [14C]- leucine incorporation by the Raji cells in culture. The format is functional. Particulars: Homo sapiens, read-out: ID50 (the source's name). In outline:
as §1

Series [15] concerns U-937. As to the kind of experiment: (§5) In vitro toxicity which caused 50% decrease in [14C]- leucine incorporation by the U-937 cells in culture. The format is functional. Particulars: Homo sapiens, read-out: ID50 (the source's name). In a few lines:
as §1

For series [16], the system named is K562. As to the kind of experiment: In vitro toxicity which caused 50% decrease in [14C]- leucine incorporation by the K-562 cells in culture. Format: functional. Conditions: Homo sapiens, read-out: ID50 (the source's name). In outline: as §1
The subject of series [17] is MOLT-4. The description is as §2. The format is cell-based. Conditions: human, read-out: ID50 (the source's name). In outline: as §1
In series [18] the test system is NALL-1. The description is as §3. Format: cell-based. Particulars: human, read-out: ID50 (the source's name). In a few lines: as §1
Series [19] concerns Raji. Described as §4. The format is cell-based. Conditions: human, read-out: ID50 (the source's name). In outline:
as §1

The subject of series [20] is U-937. The description is as §5. Format: cell-based. Conditions: human, read-out: ID50 (the source's name). In outline:
as §1

pIC50: −log10 of the molar value. Activity calls are given as the source filed them. No cut-off for these calls is given here.

Consider `CN(C)c1nc(N(C)C)c2ncn([C@@H]3C[C@@H](O)[C@H](CO)O3)c2n1`, for which the ID50 entry in the series with B-95-8 cell line [1], in the series on HL-60 [2], in the series on K562 [3], in the series with MOLT-4 [4], in the series with NALL-1 [5] and in the series with PHA-Ly [6] was “inactive” throughout. Moreover, the ID50 result in the series with Raji [7] and in the series on U-937 [8] was “inactive” throughout.

Consider `CNc1nc(Br)nc2c1ncn2[C@@H]1C[C@@H](O)[C@H](CO)O1`, for which the pIC50 with B-95-8 cell line [9] is 3.60; in the series with HL-60 [10] it was 3.84; in the series on MOLT-4 [11], 3.75; in the series with NALL-1 [12], 3.64; with PHA-Ly [13], 4.52; with Raji [14], 4.10. Besides, the pIC50 was 3.85 in the series on U-937 [15] and 3.96 in the series with K562 [16].

For the molecule `CN(C)c1nc(N)c2ncn([C@@H]3C[C@@H](O)[C@H](CO)O3)c2n1`, the pIC50 with B-95-8 cell line [9] was 3.74; in the series with HL-60 [10], under 3.52; in the series with MOLT-4 [11], under 3.52; in the series on NALL-1 [12] it was under 3.52; in the series on PHA-Ly [13] it was under 3.52; with Raji [14], 3.90. Moreover, the pIC50 with U-937 [15] and with K562 [16] was under 3.52 each time.

As to `CNc1nc(SC)nc2c1ncn2[C@@H]1C[C@@H](O)[C@H](CO)O1`, the pIC50 in the series on B-95-8 cell line [9] was under 3.52; in the series on HL-60 [10], under 3.52; in the series on MOLT-4 [11] it was under 3.52; with NALL-1 [12], 3.73; in the series on PHA-Ly [13] it was 4.09; in the series on Raji [14] it was under 3.52. Also, the pIC50 with U-937 [15] and in the series on K562 [16] was under 3.52 in each case.

On to `CSc1nc(N(C)C)c2ncn([C@@H]3C[C@@H](O)[C@H](CO)O3)c2n1`, for which the pIC50 in the series with B-95-8 cell line [9] was 3.94; with HL-60 [10] it was under 3.52; in the series on MOLT-4 [11], 3.76; in the series with NALL-1 [12], 3.73; in the series with PHA-Ly [13], 3.59; in the series with Raji [14], 3.63. Besides, the pIC50 was 3.90 with U-937 [15] and under 3.52 in the series with K562 [16].

Regarding `CN(C)c1nc(Br)nc2c1ncn2[C@@H]1C[C@@H](O)[C@H](CO)O1`, the pIC50 in the series on B-95-8 cell line [9] is under 3.52; with HL-60 [10], under 3.52; in the series with MOLT-4 [11], under 3.52; in the series with NALL-1 [12] it was 3.54; in the series with PHA-Ly [13] it was 4.06; with Raji [14] it was under 3.52. The pIC50 with U-937 [15] is 3.79; in the series with K562 [16], under 3.52.

In the case of `Nc1nc(Br)nc2c1ncn2[C@@H]1C[C@@H](O)[C@H](CO)O1`, the pIC50 is 5.22 in the series with B-95-8 cell line [9], 4.39 in the series on HL-60 [10], 5.80 in the series on PHA-Ly [13] and 4.08 in the series with K562 [16]. For the same molecule, the CC50 in the series with MOLT-4 [17] is 3.2 µM; in the series on NALL-1 [18], 12 µM; in the series on Raji [19] it was 0.7 µM; in the series on U-937 [20], 0.8 µM.

Take `CSc1nc(SC)c2ncn([C@@H]3C[C@@H](O)[C@H](CO)O3)c2n1`: the pIC50 with B-95-8 cell line [9] was 3.65; in the series with HL-60 [10], under 3.52; with MOLT-4 [11], 3.85; in the series on NALL-1 [12], 3.76; in the series with PHA-Ly [13] it was 3.78; with Raji [14] it was 3.77. Besides, the pIC50 with U-937 [15] and in the series on K562 [16] was under 3.52 each time.

As to `CSc1nc(N)c2ncn([C@@H]3C[C@@H](O)[C@H](CO)O3)c2n1`, the pIC50 in the series on B-95-8 cell line [9] is under 3.52; with HL-60 [10] it was under 3.52; with MOLT-4 [11] it was under 3.52; in the series with NALL-1 [12], 4.02; with PHA-Ly [13], 4.09; with Raji [14] it was 3.97. Moreover, the pIC50 with U-937 [15] and in the series with K562 [16] was under 3.52 each time.
